# Laboratory results reported in ChEMBL document CHEMBL4387744, “Discovery of conolidine derivative DS39201083 as a potent novel analgesic without mu opioid agonist activity” (Bioorg Med Chem Lett, 2019).
# Key:
# Mus musculus [1] = test: Analgesic activity in Slc:ddY mouse assessed as inhibition of acetic acid-induced writhings at 30 mg/kg, po relative to control; type: functional
# How it was run: (§1)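 Acetic acid-induced writhing in Slc:ddY mice after oral dosing. Read-out is reduction (% inhibition) of writhing behaviour. ED50 calculated from the dose-response curve of analgesic activity at 10, 30 and 100 mpk.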
# [2] = Distribution coefficient between 1-octanol and phosphate buffer, logD of the compound in pH 7.4 buffer; type: physicochemical; conditions: 1-octanol/phosphate buffer
# How it was run: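 Log D measured as partitioning between 1-octanol and phosphate-buffered saline at pH 7.4.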
# [3] = AUC in ddY mouse 10 mg/kg, po; type: ADME, organism-based; conditions: in vivo
# How it was run: (§2)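 Plasma pharmacokinetics in ddY mice after a single oral dose of 10 mg/kg, given as a 0.5 w/v% methylcellulose suspension. Reported values are the average of three.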
# [4] = Cmax in ddY mouse 10 mg/kg, po; type: ADME, organism-based; parameters: dose 10 mg/kg, route oral; conditions: in vivo; how it was run: as §2
# [5] = Half life in ddY mouse 10 mg/kg, po; type: ADME, organism-based; conditions: in vivo; how it was run: as §2
# Mus musculus [6] = species on record: Mus musculus; test: Analgesic activity in Slc:ddY mouse assessed as inhibition of acetic acid-induced writhings; type: functional; how it was run: as §1
# Mu-type opioid receptor [7] = biological target: T1, Mu-type opioid receptor (Homo sapiens, UniProt P35372); test: Displacement of [3H]-diprenorphine from MOR (unknown origin); type: ADME
# T1 sequence (P35372 whole entry): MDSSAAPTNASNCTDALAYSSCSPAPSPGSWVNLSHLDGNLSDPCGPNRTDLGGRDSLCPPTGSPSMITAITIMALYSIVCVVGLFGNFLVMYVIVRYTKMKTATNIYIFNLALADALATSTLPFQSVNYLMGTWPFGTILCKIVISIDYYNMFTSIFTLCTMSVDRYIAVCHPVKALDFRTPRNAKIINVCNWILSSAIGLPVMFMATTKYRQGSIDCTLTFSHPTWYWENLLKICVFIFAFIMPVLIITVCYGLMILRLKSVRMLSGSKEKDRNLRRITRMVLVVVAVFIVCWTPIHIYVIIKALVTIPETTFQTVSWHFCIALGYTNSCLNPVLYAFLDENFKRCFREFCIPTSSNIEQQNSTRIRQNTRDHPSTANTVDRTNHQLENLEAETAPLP
# Mu-type opioid receptor [8] = biological target: T1, Mu-type opioid receptor; test: Agonist activity at human mu opioid receptor expressed in CHO cells by cAMP assay; type: cell-based
# How it was run: (§3)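 Human MOR expressed in CHO cells; cAMP read-out. EC50 derived from the cAMP response.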
# Mu-type opioid receptor [9] = biological target: T1, Mu-type opioid receptor; test: Agonist activity at human mu opioid receptor expressed in CHO cells by cAMP assay relative to DAMGO; type: cell-based; how it was run: as §3
# Mus musculus [10] = test: Analgesic activity in Slc:ddY mouse assessed as reduction in sum of the time spent in paw licking or biting responses during phase 1 at 30 mg/kg, po dosed 30 mins before formalin injection by formalin test relative to control; type: functional
# How it was run: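 Formalin test in Slc:ddY mice (n = 8). Compound given p.o. at 30 mg/kg; 30 min later 3.5% formalin (20 μL) injected into the hind paw pad. Read-out is the reduction in summed paw licking and biting time over the first 10 min after injection (initial phase).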
# Mus musculus [11] = test: Analgesic activity in Slc:ddY mouse assessed as inhibition of acetic acid-induced writhings at 3 mg/kg, po relative to control; type: functional
# Mus musculus [12] = test: Analgesic activity in Slc:ddY mouse assessed as inhibition of acetic acid-induced writhings at 10 mg/kg, po relative to control; type: functional; how it was run: as §1
smiles,measurement,setting,value
O=C1c2[nH]c3ccccc3c2CN2CCC1CC2,inhibition in vivo at 30 mg/kg,Mus musculus [1],73%
same,logD,[2],1.8
same,AUC,[3],2.26 µM·h
same,Cmax,[4],1160 nM
same,half-life,[5],1.17 h
same,ED50,Mus musculus [6],11 mg/kg
same,IC50,Mu-type opioid receptor [7],> 100 µM
same,EC50,Mu-type opioid receptor [8],> 100 µM
same,Emax,Mu-type opioid receptor [9],13%
C/C=C1/CN2CCC1C(=O)c1[nH]c3cccc(OC)c3c1C2 (racemic),inhibition in vivo at 30 mg/kg,Mus musculus [1],42%
same,logD,[2],3.4
C/C=C1/CN2CC[C@H]1C(=O)c1[nH]c3ccccc3c1C2.O=S(=O)(O)O,inhibition in vivo at 30 mg/kg,Mus musculus [1],49%
same,logD,[2],2.8
same,ED50,Mus musculus [6],32 mg/kg
same,inhibition in vivo at 30 mg/kg,Mus musculus [10],43%
same,IC50,Mu-type opioid receptor [7],70 µM
same,EC50,Mu-type opioid receptor [8],> 100 µM
same,Emax,Mu-type opioid receptor [9],13%
CCC1CN2CCC1C(=O)c1[nH]c3ccccc3c1C2 (mixture of isomers),inhibition in vivo at 30 mg/kg,Mus musculus [1],50%
C/C=C1\CN2CCC1C(=O)c1[nH]c3ccccc3c1C2 (racemic),inhibition in vivo at 30 mg/kg,Mus musculus [1],18%
same,logD,[2],3.3
C/C=C1/CN2CCC1C(=O)c1c(c3ccccc3n1C)C2 (racemic),inhibition in vivo at 30 mg/kg,Mus musculus [1],30%
same,logD,[2],3.5
C/C=C1/CN2CCC1C(=O)c1[nH]c3c(OC)cccc3c1C2 (racemic),inhibition in vivo at 30 mg/kg,Mus musculus [1],34%
same,logD,[2],3.3
CCC12CCN(CC1)Cc1c([nH]c3ccccc13)C2=O.O=S(=O)(O)O,inhibition in vivo at 30 mg/kg,Mus musculus [1],48%
same,logD,[2],3
same,AUC,[3],1.02 µM·h
same,Cmax,[4],710 nM
same,half-life,[5],1.28 h
C/C=C1/CN2CCC1C(=O)c1[nH]c3ccccc3c1C2 (racemic),inhibition in vivo at 30 mg/kg,Mus musculus [1],49%
CC/C=C1/CN2CCC1C(=O)c1[nH]c3ccccc3c1C2 (racemic),inhibition in vivo at 30 mg/kg,Mus musculus [1],0%
C/C=C1/CN2CCC1C(=O)c1[nH]c3ccc(OC)cc3c1C2 (racemic),inhibition in vivo at 30 mg/kg,Mus musculus [1],3%
same,logD,[2],3.1
C/C=C1/CN2CCC1C(=O)c1[nH]c3cc(OC)ccc3c1C2 (racemic),inhibition in vivo at 30 mg/kg,Mus musculus [1],31%
same,logD,[2],3.1
CC12CCN(CC1)Cc1c([nH]c3ccccc13)C2=O.O=S(=O)(O)O,inhibition in vivo at 30 mg/kg,Mus musculus [1],90 to 94%
same,logD,[2],2.5
same,AUC,[3],3.21 µM·h
same,Cmax,[4],1250 nM
same,half-life,[5],2.33 h
same,ED50,Mus musculus [6],7.8 mg/kg
same,inhibition in vivo at 30 mg/kg,Mus musculus [10],92%
same,IC50,Mu-type opioid receptor [7],71 µM
same,EC50,Mu-type opioid receptor [8],> 100 µM
same,Emax,Mu-type opioid receptor [9],12%
same,inhibition in vivo at 3 mg/kg,Mus musculus [11],23%
same,inhibition in vivo at 10 mg/kg,Mus musculus [12],52%
